Assay results: ChEMBL document CHEMBL1142953, “Calcitonin gene-related peptide analogues with aza and indolizidinone amino acid residues reveal conformational requirements for antagonist activity at the human calcitonin gene-related peptide 1 receptor” (J Med Chem, 2007)
Activity calls are given as the source filed them. The calls are words filed in the database; no cut-off is given here.

Experiments:
Format in all cases: functional, cell-based
[1] = biological target: Calcitonin gene-related peptide type 1 receptor (Homo sapiens) (UniProt Q16602); experiment: Partial agonist activity at human CGRP1 expressed in HEK293 cells assessed by measuring cAMP production upto 1 uM
Chain of Calcitonin gene-related peptide type 1 receptor (Homo sapiens) (Q16602 whole entry): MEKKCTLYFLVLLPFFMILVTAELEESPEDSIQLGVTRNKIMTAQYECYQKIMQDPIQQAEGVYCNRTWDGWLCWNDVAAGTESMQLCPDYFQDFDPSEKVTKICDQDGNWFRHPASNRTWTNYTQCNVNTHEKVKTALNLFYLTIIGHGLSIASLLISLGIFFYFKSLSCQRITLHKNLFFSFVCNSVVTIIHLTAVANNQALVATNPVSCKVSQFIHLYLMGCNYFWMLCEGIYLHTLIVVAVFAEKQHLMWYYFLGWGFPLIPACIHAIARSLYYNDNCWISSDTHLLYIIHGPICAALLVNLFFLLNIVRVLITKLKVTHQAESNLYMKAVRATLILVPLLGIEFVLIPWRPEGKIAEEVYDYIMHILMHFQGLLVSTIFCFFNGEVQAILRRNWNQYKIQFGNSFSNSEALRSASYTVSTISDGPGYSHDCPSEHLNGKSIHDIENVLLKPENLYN
Procedure, shortened: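 HEK293 cells stably expressing CRLR were exposed to CGRP27-37 analogues up to 1 µM without α-CGRP. cAMP production was measured with a fluorescence-based kit as the read-out.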

[2] = biological target: Calcitonin gene-related peptide type 1 receptor (Homo sapiens) (UniProt Q16602); experiment: (§1) Antagonist activity against human CGRP1 expressed in HEK293 cells assessed as inhibition of human alpha-CGRP-promoted cAMP production; design: concentration or dose not given beside the values; conditions: concentration not given here
Procedure, shortened: (§2)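 HEK293 cells stably expressing CRLR, seeded at 5000 cells/well. Cells preincubated with peptide analogues for 15 min at 37 °C, then stimulated with 0.5 nM α-CGRP for 15 min at 37 °C. cAMP measured with a fluorescence-based kit. Peptides tested up to 100 µM. At least three independent experiments in triplicate, analysed by nonlinear curve fitting; mean ± SEM.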

[3] = biological target: Calcitonin gene-related peptide type 1 receptor (Homo sapiens, UniProt O60894+Q16602); experiment: as §1; procedure, shortened: as §2
Chain of Calcitonin gene-related peptide type 1 receptor (Q16602 whole entry, one chain of several): as the sequence (Q16602 whole entry) above

CC(C)[C@H](NC(=O)[C@H](CC(=O)O)NC(=O)[C@@H](NC(=O)[C@@H]1CCCN1C(=O)[C@@H](NC(=O)N(N)Cc1ccccc1)C(C)C)[C@@H](C)O)C(=O)NCC(=O)N1CCC[C@H]1C(=O)N[C@@H](Cc1ccccc1)C(=O)N[C@@H](C)C(=O)N[C@@H](Cc1ccccc1)C(N)=O
Activity [1]: inactive
inhibition [2]: 69%
IC50 [3]: 589 nM
